pIC50: −log10 of the molar value.
Legend:
[1] = species: Ovis aries; test: Inhibition of sheep brain tubulin polymerization at 2.5 mM after 15 mins by turbidimetry
Outline: (§1)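 Sheep brain microtubule protein purified by two 37 °C/0 °C assembly–disassembly cycles in 100 mM MES pH 6.6, 1 mM EGTA, 0.5 mM MgCl2. Compound in DMSO (1 µL) added to 150 µL microtubule solution, then incubated 37 °C 10 min and 0 °C 5 min. Polymerization rate read by turbidity at 350 nm. Reported as % inhibition at ~2.5 × 10^-3 M or IC50; deoxypodophyllotoxin reference, ratio IC50 compound/IC50 DPPT.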

[2] = system: KB; test: Cytotoxicity against human KB cells at 1 uM after 72 hrs by MTS assay
[3] = system: KB; test: Cytotoxicity against human KB cells after 72 hrs by MTS assay; assay type: functional, cell-based
Outline: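 KB cells grown in D-MEM with 10% fetal calf serum under 5% CO2. Seeded at 600 cells/well and dosed 24 h later with DMSO solutions from 0.5 nM to 10 µM (1% DMSO final; vehicle controls). After 72 h, MTS added for 3 h at 37 °C and A490 read, in triplicate. % inhibition = (1 − OD treated/OD control) × 100; IC50 derived.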

[4] = system: HL-60; test: Induction of apoptosis in human HL60 cells assessed as increase in caspase 3/7 activation at 500 nM after 48 hrs by fluorescence assay relative to control; assay type: functional
Outline: (§2)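 HL60 cells grown in complete RPMI, seeded at 20 000 cells/well and treated with DMSO-dissolved compound. Vehicle controls; 1 µM doxorubicine positive control. Fluorescence (ex 360/em 465 nm) followed over 3 h. Reported as fold caspase 3/7 activation over control.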

[5] = Inhibition of sheep brain tubulin polymerization after 15 mins by turbidimetry; design: species or system Ovis aries; outline: as §1
[6] = species: Ovis aries; test: Ratio of compound IC50 to DPPT IC50 for sheep brain tubulin polymerization; outline: as §1
[7] = system: HL-60; test: Induction of apoptosis in human HL60 cells assessed as increase in caspase 3/7 activation at 50 nM after 48 hrs by fluorescence assay relative to control; assay type: functional; outline: as §2

SMILES	inhibition [1] [%]	Activity [2] [%]	pIC50 [3]	fold change (FC) [4]	pIC50 [5]	Ratio IC50 [6]	fold change (FC) [7]
COc1cc(O)c2c(=O)c(OC)c(-c3ccc(OC)c(O)c3)oc2c1 [AYANIN]	0	3	–	–	–	–	–
COc1ccc(-c2oc3cc(OC)c(OC)c(O)c3c(=O)c2OC)cc1O [CASTICIN]	–	–	7.01	5.3	4.72	6.8	–
COc1ccc(-c2oc3c(Br)c(OC)c(Br)c(O)c3c(=O)c2OC)cc1O	36	–	6.39	–	–	–	3.2
COc1ccc(-c2oc3c(N(C)C)c(OC)c(OC)c(O)c3c(=O)c2OC)cc1O	0	40	–	–	–	–	–
COc1ccc(-c2oc3c(OC)c(OC)c(OC)c(O)c3c(=O)c2OC)cc1O	–	–	8.10	–	5.89	0.46	6.9
COc1ccc(-c2oc3c(OC)c(O)c(OC)c(O)c3c(=O)c2OC)cc1O	–	10	–	–	4.85	5	–
COc1ccc(-c2oc3c(OC)c(OC)cc(O)c3c(=O)c2OC)cc1O	0	9	–	–	–	–	–

Reference: ChEMBL document CHEMBL1157105, “Semisynthesis of natural flavones inhibiting tubulin polymerization, from hesperidin” (J Nat Prod, 2010)
